Source: PubChem (several laboratories)
MC4R ag barr: MC4R agonists recruiting beta-arrestin, primary screen, cell-based, luminescence, agonist arm of biased-ligand search. U2OS MC4R beta-arrestin complementation; percent of melanotan II response, DMSO zero. actives 0.98% (n = 360,000). AID 540308, 2011. activation, % at 8.9 µM. Melanocortin receptor 4 (Homo sapiens), P32245;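 active = activation above a per-plate cutoff, the mean activation of sample wells on that plate plus 3 SD, cut at about 8% in these data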
Target sequence (P32245 whole entry, looked up): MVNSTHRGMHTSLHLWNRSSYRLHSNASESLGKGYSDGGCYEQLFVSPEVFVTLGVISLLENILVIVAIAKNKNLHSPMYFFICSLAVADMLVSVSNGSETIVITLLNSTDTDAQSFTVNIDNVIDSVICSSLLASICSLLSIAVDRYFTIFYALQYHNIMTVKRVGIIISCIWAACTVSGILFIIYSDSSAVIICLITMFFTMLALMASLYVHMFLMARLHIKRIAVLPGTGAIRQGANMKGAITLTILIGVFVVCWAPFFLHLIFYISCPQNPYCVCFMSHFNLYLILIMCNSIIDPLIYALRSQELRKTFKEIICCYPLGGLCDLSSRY
NTR1 agonist: agonists of human NTR1, primary screen, imaging, U2OS cells, beta-arrestin-GFP, high content. Neurotensin receptor type 1 (Homo sapiens), P30989. NTR1-U2OS beta-arrestin-GFP spot imaging, agonist mode. activation, % at 20 µM. actives 0.17% (n = 330,000). AID 493036, 2011;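 active = activation at or above 40% of the spot to cytoplasm intensity ratio, with at least 20 cells analyzed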
AI-2 QS mod: Vibrio harveyi AI-2 quorum sensing modulators, primary screen, JMH597 strain, luminescence/OD600 ratio; Vibrio harveyi JMH597 AI-2 luminescence/OD600 ratio, 9 h; hits give low values; strain lacks LuxN and CqsS sensors; 0 = neutral-control median; activity change, % at 7.5 µM; actives 0.4% (n = 300,000); in the data active = activity change below about -75%, passing the limit was not always enough;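 note: luminescence divided by OD600 gain over 9 h not by final OD600 alone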
MC4R antag cAMP: MC4R antagonists of cAMP signaling, primary screen, cell-based, TR-FRET, antagonist arm of biased-ligand search; MC4R-expressing cells, MTII-stimulated cAMP, LANCE TR-FRET; inhibition, % at 6.5 µM; actives 0.48% (n = 360,000); AID 540295, 2011;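 active = inhibition above its plate's cutoff, the mean of tested wells on that plate plus 3 SD, cut at about 29% in these data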
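Material – human MC4R-expressing U2OS cells · Repeats – no replicates · Detection – TR-FRET with Eu-cAMP and labeled anti-cAMP, 671 nm · Times – compound 30 min, challenge 1 h, detection 1 h · Compound – single nominal compound dose of 6.5 µM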
A number is an active result; 0 = inactive; ? = inconclusive; - = no result given. In the library only some 1.8% were active in any assay of this set; here they are far more common.

SMILES | MC4R ag barr | NTR1 agonist | AI-2 QS mod | MC4R antag cAMP
O=C(CCCOc1ccc(Cl)cc1Cl)Nc1ncccn1 | 0 | 0 | 0 | 0
O=C(COC(=O)c1ccc(F)cc1F)NCCNC(=O)COC(=O)c1ccc(F)cc1F | 0 | 0 | 0 | 0
O=C(CSc1nnc(CCCOc2ccc(Cl)cc2Cl)o1)Nc1ccc(C(=O)O)cc1 | 0 | 0 | 0 | 0
O=C(COc1ccccc1)N[C@@H]1c2ccccc2CC[C@@H]1OCc1ccccc1 | 8.4 | 0 | - | 0
Cc1ccc(Nc2c(-c3ccccn3)nc3cccc(C)n23)cc1 | 0 | 0 | -80 | 0
Cc1ccc(/C=N/NC(=O)CCCOc2ccc(Cl)cc2Cl)cc1[N+](=O)[O-] | 9.0 | 0 | 0 | 0
CC(C)c1ccc(NS(=O)(=O)c2ccc(Cl)nc2)cc1 | 0 | 0 | -92 | 0
Cc1c2cnn(CC(=O)Nc3c(F)c(F)cc(F)c3F)c(=O)c2c(C)n1Cc1ccccc1F | 25 | 0 | 0 | 0
Cc1cc(C)cc(NC(=O)C(=O)NCCCN2CCCC2=O)c1 | 0 | 0 | 0 | 0
COc1ccc(CN(C)CC(=O)N(C)CC(=O)Nc2ccccc2Br)cc1F | 0 | 0 | - | 0
NC(=S)Nc1cccc2cc3ccccc3cc12 | 0 | 0 | -80 | 0
Cc1cccc(/C=N/NC(=O)c2ccccc2OCc2cccc(Br)c2)n1 | 0 | 0 | 0 | 0
CN(CC(=O)Nc1ccc(F)cc1)C(=O)c1ccccc1Sc1ccccc1C#N | 0 | 0 | - | 0
Oc1cccc2ccc(Nc3ccccn3)nc12 | 8.7 | 0 | -86 | 0
COc1ccc(NC(=O)CCNC(=O)c2ccccc2Cl)cc1S(=O)(=O)N1CCCCC1 | 0 | - | - | 0
CC(C(=O)Nc1ccccc1F)N1CCN(C)CC1 (stereo not given) | - | 0 | 0 | -
C/C(CC(=O)Nc1ccccn1)=N\NC(=O)c1cccc(C)c1 | 0 | 0 | 0 | 34
CCn1c(=O)c(=O)[nH]c2cc(C(=O)N(C)Cc3ccc(OC)c(F)c3)ccc21 | 0 | 0 | 0 | 0
c1ccc(OCC2CCNCC2)nc1 | 0 | 0 | 0 | 0
CCOC(=O)c1[nH]c2ccc(OC)cc2c1NS(=O)(=O)c1ccc(Cl)s1 | 0 | 0 | -84.2 | 0
O=C(c1ccc(Cl)cc1)c1c[nH]c(C(=O)NNc2cccc(Cl)n2)c1 | 8.3 | 0 | 0 | 0
O=C(Cn1ccc2cc(S(=O)(=O)N3CCCC3)ccc21)NCCc1ccccc1 | 0 | 0 | 0 | 0
CCOc1ccc(NC(=O)CN(C)C(=O)c2c(C)nn(Cc3ccccc3Cl)c2C)cc1OCC | 0 | - | - | 0
CCS(=O)(=O)c1ccc(O)c(NC(=O)/C=C/c2ccccc2)c1 | 0 | 0 | -90.6 | 0
Cc1ccc2nc(-c3ccc(NC(=O)CSc4ccccc4)cc3)[nH]c2c1 | 9.0 | 0 | 0 | 0
SMILES | MC4R ag barr | NTR1 agonist | AI-2 QS mod | MC4R antag cAMP
Cc1ccc(-c2csc3nc4c5ccccc5c(NCCCN5CCOCC5)nn4c(=O)c23)cc1 | - | 0 | 0 | -
O=C(Nc1ccc(Cl)c(Cl)c1)O/N=C/c1ccncc1 | 0 | 0 | -88 | 0
COc1ccc(-c2ccc3c(c2)[C@@H]2C[C@H](N(C)C(=O)C(C)(C)C)[C@H]([C@H](C)O)C(=O)N2CC3)cc1 | 0 | - | - | 0
c1ccc(Nc2cc(Nc3ccccc3)[nH]n2)cc1 | 0 | 0 | -88 | 0
COc1ccc2c(c1)c(N=NC(N)=S)c(O)n2CC(=O)c1ccccc1 | 12.2 | 0 | 0 | 0
COc1cc(/C=C/c2ccc3cccc([N+](=O)[O-])c3n2)ccc1OCC(=O)O | 0 | 0 | 0 | 0
O=C(CNC(=O)c1cccs1)OCc1ccc(Cl)cc1 | 0 | 0 | -79 | 0
CCOC(=O)c1[nH]c(C)c(C(=O)OCC(=O)N2CCc3ccccc32)c1C | 8.5 | 0 | - | 0
Cc1cc(NS(=O)(=O)c2ccc(NC(=O)CCCOc3ccccc3)cc2)no1 | 0 | 0 | 0 | 0
Oc1ccccc1C1=Nc2ccccc2N=C(c2ccco2)C1 | 8.5 | 0 | 0 | 0
COc1ccc(OCC(O)Cn2c(Br)nc3c2c(=O)[nH]c(=O)n3C)cc1 (stereo not given) | 0 | 0 | 0 | 0
CCc1ccc(/C=C\C(=O)N2CCCC2)cc1 | 0 | 0 | 0 | 0
N#CCOC(=O)[C@H](Cc1c[nH]c2ccccc12)NS(=O)(=O)c1ccc(Cl)cc1 | 0 | 0 | 0 | 34
O=C1/C(=C/c2cccnc2)Oc2cc(OS(=O)(=O)c3ccc(Cl)cc3)ccc21 | 0 | 0 | 0 | 0
COc1ccc(OC)c(NC(=O)/C=C/c2ccccc2[N+](=O)[O-])c1 | 0 | 0 | 0 | 0
CC1CCN(C(=O)COC(=O)C2CCN(S(=O)(=O)c3ccc(Cl)c(C(F)(F)F)c3)CC2)CC1 | 0 | 0 | 0 | 0
N/C(=N\OC(=O)c1ccc(Cl)c(Cl)c1)c1ccccn1 | 0 | 0 | 0 | 0
Cc1ccc2nc(NC(=O)CSCc3ccccc3)sc2c1 | 8.9 | 0 | 0 | 0
COc1ccc(CCNC(=O)C2CCCN2S(=O)(=O)c2cccc3nsnc23)cc1OC (stereo not given) | 0 | 0 | 0 | 0
Cc1ccsc1CN(C(=O)c1ccc([N+](=O)[O-])cc1)C1CCS(=O)(=O)C1 (stereo not given) | 0 | 0 | 0 | 0
COC(=O)C1=C(C)N(Cc2ccccc2)C(=NCCc2c[nH]c3ccccc23)N[C@H]1c1cccc(F)c1 | 8.2 | 0 | - | 0
O=C1[C@H](Cc2ccccc2)NCC=CC[C@H](c2ccc(Cl)cc2)N1Cc1ccccc1 | 8.6 | - | - | 0
Fc1ccc(-c2nc3c(-c4ccc(Cl)cc4)cnn3cc2CCN2CCOCC2)cc1 | 8.8 | 0 | 0 | 0
Clc1ccc(OCCCNCc2ccccc2)c(Br)c1 | 0 | 0 | 0 | 0
NS(=O)(=O)c1ccc(CNC(=O)/C=C/c2ccccc2[N+](=O)[O-])cc1 | 0 | 0 | 0 | 0
SMILES | MC4R ag barr | NTR1 agonist | AI-2 QS mod | MC4R antag cAMP
COc1ccc2o/c(=N\O)c(C(=O)Nc3ccccc3OC)cc2c1 | 0 | 0 | 0 | 0
CCCCN(Cc1ccco1)C(=O)c1cc2c(=O)[nH]c3ccc(C)cc3c2s1 | 36.3 | 0 | 0 | 0
CCOC(=O)c1[nH]c2ccc(Cl)cc2c1NC(=O)c1nonc1C | 8.9 | 0 | 0 | 0
O=C(COC(=O)c1ccc2ncsc2c1)Nc1ccccc1Br | 0 | 0 | - | 0
Oc1c(Cl)cc(Cl)cc1/C=N/c1nc(-c2ccc(Cl)cc2)cs1 | 0 | 0 | 0 | 34.4
Cc1c(C(=O)OCC(=O)Nc2ccc(N3CCOCC3)cc2)oc2ccccc12 | 9.2 | 0 | 0 | 0
Cc1ccc(-c2noc(CNc3ccccc3)n2)cc1 | 0 | 0 | ? | 0
COc1cc(/C=C/C(=O)c2ccc([N+](=O)[O-])o2)ccc1O | 0 | 0 | -175 | 0
